Experimental findings from ChEMBL document CHEMBL4229549, “Discovery and structural characterization of peficitinib (ASP015K) as a novel and potent JAK inhibitor” (Bioorg Med Chem, 2018) are described below.

Data set [1] in a line: Intrinsic clearance in Sprague-Dawley rat liver microsomes at 0.2 uM in presence of NADPH by LC-MS/MS analysis. The format is ADME, microsome. As to conditions: read-out: CLH. In outline: (§1)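 Compound at 0.2 or 1.0 µM incubated with male SD rat liver microsomes (0.2 mg protein/mL) plus 1 mM NADPH and 0.1 mM EDTA in 100 mM phosphate buffer at 37°C. Percentage remaining was measured by LC/MS/MS. Run in duplicate.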

Data set [2] concerns the target Tyrosine-protein kinase JAK1 (Homo sapiens, UniProt P23458). The data set is described as follows: Inhibition of recombinant human N-terminal GST-tagged JAK1 catalytic domain (850 to 1154 residues) expressed in baculovirus expression system using Biotin-Lyn-Substrate2 after 1 hr by ELISA.
Data set [3] has as its target Tyrosine-protein kinase JAK2 (Homo sapiens, UniProt O60674). The data set is described as follows: Inhibition of recombinant human N-terminal His-tagged JAK2 catalytic domain (826 to 1132 residues) expressed in baculovirus expression system using Biotin-Lyn-Substrate2 after 1 hr by ELISA.
The target of data set [4] is T1, Tyrosine-protein kinase JAK3 (Homo sapiens, UniProt P52333).
T1 sequence (P52333 whole entry): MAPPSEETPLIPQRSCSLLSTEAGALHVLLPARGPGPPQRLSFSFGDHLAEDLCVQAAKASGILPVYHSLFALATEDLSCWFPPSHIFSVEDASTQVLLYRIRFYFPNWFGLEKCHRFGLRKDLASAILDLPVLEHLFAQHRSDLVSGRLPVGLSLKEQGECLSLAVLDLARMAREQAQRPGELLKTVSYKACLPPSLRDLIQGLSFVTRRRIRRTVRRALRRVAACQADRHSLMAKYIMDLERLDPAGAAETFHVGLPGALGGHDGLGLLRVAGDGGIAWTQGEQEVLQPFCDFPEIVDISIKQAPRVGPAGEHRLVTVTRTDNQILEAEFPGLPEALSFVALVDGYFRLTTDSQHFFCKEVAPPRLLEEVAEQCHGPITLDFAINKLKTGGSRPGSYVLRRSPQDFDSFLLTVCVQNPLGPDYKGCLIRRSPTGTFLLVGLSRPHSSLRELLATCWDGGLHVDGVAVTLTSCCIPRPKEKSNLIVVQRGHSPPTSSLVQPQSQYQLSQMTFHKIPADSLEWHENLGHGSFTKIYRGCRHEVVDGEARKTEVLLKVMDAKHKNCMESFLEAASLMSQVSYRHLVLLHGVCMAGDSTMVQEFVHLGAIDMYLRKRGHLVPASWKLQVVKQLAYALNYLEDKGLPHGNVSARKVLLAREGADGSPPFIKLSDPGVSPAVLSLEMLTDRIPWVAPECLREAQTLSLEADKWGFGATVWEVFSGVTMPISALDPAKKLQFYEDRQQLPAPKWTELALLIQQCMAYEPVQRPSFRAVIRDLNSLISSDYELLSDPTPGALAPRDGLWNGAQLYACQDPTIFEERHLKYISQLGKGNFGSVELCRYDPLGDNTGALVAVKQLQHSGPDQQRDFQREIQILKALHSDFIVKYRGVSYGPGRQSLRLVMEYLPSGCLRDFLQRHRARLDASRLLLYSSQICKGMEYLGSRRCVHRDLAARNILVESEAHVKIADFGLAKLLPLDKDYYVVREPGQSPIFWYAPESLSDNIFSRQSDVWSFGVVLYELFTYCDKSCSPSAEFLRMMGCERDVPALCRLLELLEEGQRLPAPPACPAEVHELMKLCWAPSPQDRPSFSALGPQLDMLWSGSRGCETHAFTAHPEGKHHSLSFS
The data set is described as follows: Inhibition of recombinant human N-terminal His-tagged JAK3 catalytic domain (795 to 1124 residues) expressed in baculovirus expression system using Biotin-Lyn-Substrate2 after 1 hr by ELISA. In outline:
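Human JAK3 kinase domain with 250 nM biotinylated Lyn substrate peptide and 8 µM ATP (final). Reaction started with enzyme, run 1 h at room temperature on streptavidin plate. Phosphorylation read by anti-phosphotyrosine HRP ELISA. Run in duplicate.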

Data set [5] in a line: Inhibition of JAK1/JAK3 in Lewis rat splenocytes assessed as reduction in IL-2-induced T cell proliferation after 3 days by alamar blue assay. The format is cell-based. The note with it: 72 h.
Data set [6] in a line: Half life in Sprague-Dawley rat at 1 mg/kg, iv administered as single dose by LC-MS/MS analysis. The format is ADME, organism-based. As to conditions: in vivo. The gist of the method:
(§2)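 Male SD rats (Crl:CD(SD), 7 weeks old), food deprived before dosing; single intravenous dose of 1 mg/kg in 10 v/v% propylene glycol. Blood was sampled at multiple time points up to 24 h. Unchanged compound in plasma was measured by LC/MS/MS. Parameters were calculated from mean plasma concentrations (n=3) at each time point.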

Data set [7] can be described thus: Oral bioavailability in Sprague-Dawley rat at 1 mg/kg administered as single dose by LC-MS/MS analysis. It counts as ADME, organism-based. The note with it: in vivo. The gist of the method:
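Fasted male SD rats, 7 weeks old, given 1 mg/kg as a single dose, orally in 0.5 w/v% methylcellulose and intravenously in 10 v/v% propylene glycol. Plasma was sampled up to 24 h and unchanged compound measured by LC/MS/MS. Bioavailability was derived from mean concentrations (n=3 per time point).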

Data set [8] is described as follows: Half life in Sprague-Dawley rat at 1 mg/kg, po administered as single dose by LC-MS/MS analysis. It counts as ADME, organism-based. As to conditions: in vivo. The gist of the method:
(§3)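 Male SD rats (Crl:CD(SD), 7 weeks old), food deprived before dosing; single oral dose of 1 mg/kg in 0.5 w/v% methylcellulose. Blood was sampled at multiple time points up to 24 h. Unchanged compound in plasma was measured by LC/MS/MS. Parameters were calculated from mean plasma concentrations (n=3) at each time point.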

Data set [9] is described as follows: Tmax in Sprague-Dawley rat at 1 mg/kg, po administered as single dose by LC-MS/MS analysis. The format is ADME, organism-based. As to conditions: in vivo. In outline: as §3
Data set [10] is described as follows: Cmax in Sprague-Dawley rat at 1 mg/kg, po administered as single dose by LC-MS/MS analysis. It counts as ADME, organism-based. Details: dose 1 mg/kg, route oral. As to conditions: in vivo. In outline: as §3
Data set [11] can be described thus: Total clearance in Sprague-Dawley rat at 1 mg/kg, iv administered as single dose by LC-MS/MS analysis. It counts as ADME, organism-based. The note with it: in vivo. In outline: as §2
A short description of data set [12]: Volume of distribution at steady state in Sprague-Dawley rat at 1 mg/kg, iv administered as single dose by LC-MS/MS analysis. It counts as ADME, organism-based. The note with it: in vivo, read-out: Vdss. In outline:
as §2

A short description of data set [13]: AUC (0 to infinity) in Sprague-Dawley rat at 1 mg/kg, iv administered as single dose by LC-MS/MS analysis. Details: dose 1 mg/kg, time infinity, route intravenous. The note with it: in vivo. It counts as ADME, organism-based. The gist of the method:
as §2

A short description of data set [14]: AUC (0 to infinity) in Sprague-Dawley rat at 1 mg/kg, po administered as single dose by LC-MS/MS analysis. It counts as ADME, organism-based. Details: dose 1 mg/kg, route oral, time infinity. As to conditions: in vivo. In outline: as §3
Data set [15] in a line: Intrinsic clearance in rat liver microsomes. The format is ADME, microsome. As to conditions: read-out: CLH. In outline: as §1
Data set [16] is described as follows: Inhibition of JAK1/JAK3 in rat splenocytes assessed as reduction in IL-2-induced T cell proliferation. The format is cell-based. In outline:
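Male Lewis rat splenocytes, 1.5×10^6 cells/mL in RPMI1640 with 10% FBS and 50 µM 2-mercaptoethanol, primed with concanavalin A 24 h at 37°C to induce IL-2 receptor. Then incubated with IL-2 plus compound at designated concentrations for 3 days. Proliferation read by alamarBlue after 6 h (ex 545/em 590 nm). Duplicate or triplicate wells, IC50 by linear or Sigmoid-Emax regression.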

Chain of Tyrosine-protein kinase JAK2 (O60674 whole entry, the tested form may be a part): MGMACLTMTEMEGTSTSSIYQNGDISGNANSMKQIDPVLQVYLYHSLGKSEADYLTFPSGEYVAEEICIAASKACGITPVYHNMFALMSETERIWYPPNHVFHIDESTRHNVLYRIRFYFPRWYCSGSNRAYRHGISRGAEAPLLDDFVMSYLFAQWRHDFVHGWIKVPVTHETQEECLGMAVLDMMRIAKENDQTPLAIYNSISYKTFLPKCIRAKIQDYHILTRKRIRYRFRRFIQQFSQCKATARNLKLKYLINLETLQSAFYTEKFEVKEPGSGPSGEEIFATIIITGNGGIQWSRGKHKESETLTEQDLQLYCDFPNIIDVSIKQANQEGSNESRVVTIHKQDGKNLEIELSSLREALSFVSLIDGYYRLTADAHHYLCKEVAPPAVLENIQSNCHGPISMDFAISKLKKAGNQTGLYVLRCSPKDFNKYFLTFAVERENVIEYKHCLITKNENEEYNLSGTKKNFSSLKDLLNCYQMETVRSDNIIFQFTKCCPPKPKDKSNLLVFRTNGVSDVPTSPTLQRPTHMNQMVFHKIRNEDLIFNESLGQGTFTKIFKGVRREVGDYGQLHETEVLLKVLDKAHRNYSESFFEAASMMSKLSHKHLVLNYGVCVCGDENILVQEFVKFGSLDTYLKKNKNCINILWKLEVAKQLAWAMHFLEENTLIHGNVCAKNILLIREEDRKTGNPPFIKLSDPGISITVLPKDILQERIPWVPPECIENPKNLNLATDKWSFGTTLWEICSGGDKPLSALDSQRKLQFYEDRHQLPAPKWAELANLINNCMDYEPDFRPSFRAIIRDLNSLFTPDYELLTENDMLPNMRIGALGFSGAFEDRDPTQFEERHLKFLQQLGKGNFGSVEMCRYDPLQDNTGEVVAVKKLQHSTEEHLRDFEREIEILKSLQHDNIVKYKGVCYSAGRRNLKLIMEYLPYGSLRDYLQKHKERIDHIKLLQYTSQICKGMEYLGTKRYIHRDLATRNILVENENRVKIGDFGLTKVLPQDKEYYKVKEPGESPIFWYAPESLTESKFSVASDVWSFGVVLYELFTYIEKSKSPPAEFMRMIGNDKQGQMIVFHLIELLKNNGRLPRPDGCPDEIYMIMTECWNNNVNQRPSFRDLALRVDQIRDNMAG
Chain of Tyrosine-protein kinase JAK1 (P23458 whole entry, the tested form may be a part): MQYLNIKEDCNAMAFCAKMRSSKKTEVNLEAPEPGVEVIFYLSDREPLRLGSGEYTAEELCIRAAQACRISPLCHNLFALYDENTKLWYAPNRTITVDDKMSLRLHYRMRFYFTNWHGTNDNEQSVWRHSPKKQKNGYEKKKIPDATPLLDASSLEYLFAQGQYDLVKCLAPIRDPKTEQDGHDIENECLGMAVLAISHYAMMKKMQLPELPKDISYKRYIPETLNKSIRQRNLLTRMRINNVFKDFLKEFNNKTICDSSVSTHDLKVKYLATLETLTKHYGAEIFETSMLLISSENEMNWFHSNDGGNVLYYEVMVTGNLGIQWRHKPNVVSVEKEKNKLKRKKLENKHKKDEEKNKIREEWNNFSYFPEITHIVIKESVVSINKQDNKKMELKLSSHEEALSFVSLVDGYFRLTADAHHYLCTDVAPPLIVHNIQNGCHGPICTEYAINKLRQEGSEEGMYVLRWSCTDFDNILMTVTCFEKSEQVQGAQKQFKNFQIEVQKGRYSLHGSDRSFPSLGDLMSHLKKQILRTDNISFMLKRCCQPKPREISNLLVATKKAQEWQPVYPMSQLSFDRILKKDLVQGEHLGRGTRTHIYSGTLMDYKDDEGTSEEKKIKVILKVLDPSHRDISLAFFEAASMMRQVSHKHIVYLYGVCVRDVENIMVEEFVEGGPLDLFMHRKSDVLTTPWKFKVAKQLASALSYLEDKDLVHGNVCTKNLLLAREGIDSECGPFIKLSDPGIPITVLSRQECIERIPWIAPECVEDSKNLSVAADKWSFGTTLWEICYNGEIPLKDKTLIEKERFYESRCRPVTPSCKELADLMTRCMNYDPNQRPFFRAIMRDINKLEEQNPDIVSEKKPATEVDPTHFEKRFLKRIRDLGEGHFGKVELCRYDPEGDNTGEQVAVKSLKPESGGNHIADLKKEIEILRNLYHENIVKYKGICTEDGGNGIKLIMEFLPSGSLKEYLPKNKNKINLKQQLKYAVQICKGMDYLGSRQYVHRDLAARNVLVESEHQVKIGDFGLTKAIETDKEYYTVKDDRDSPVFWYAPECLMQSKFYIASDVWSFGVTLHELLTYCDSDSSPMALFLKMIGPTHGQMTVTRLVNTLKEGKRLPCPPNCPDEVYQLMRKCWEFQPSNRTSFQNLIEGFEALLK

Take `NC(=O)c1cnc2[nH]ccc2c1NC1C2CC3CC(C2)CC1C3` (configuration not stated): the CLint scaled at 0.2 µM in data set [1] was above 1000 mL/min/kg. Besides, the IC50 was 12 nM in [2], 11 nM in data set [3] and 2.1 nM in data set [4].

On to `NC(=O)c1cnc2[nH]ccc2c1NC1C2CC3CC1CC(F)(C3)C2` (configuration not stated), for which the CLint scaled at 0.2 µM in [1] is above 1000 mL/min/kg. In addition, the values for the IC50 in [2], in data set [3] and in [4] were 19 nM, 11 nM and 2.1 nM, respectively.

Regarding `Br.NC(=O)c1cnc2[nH]ccc2c1NC1C2CC3CC1CC(O)(C3)C2` (configuration not stated), the IC50 in data set [5] came to 10 nM. Besides, in data set [1], the CLint scaled at 0.2 µM is 124 mL/min/kg. Also, the half-life in [6] was 4.72 h; in data set [8], 2.12 h. This molecule also yielded a bioavailability in data set [7] of 45.9%. In addition, in [9], the Tmax amounted to 0.25 h. This molecule also came in with a maximum concentration (Cmax) in [10] of 126 ng/mL. Also, in data set [11], the clearance is 29 mL/min/kg. Besides, in data set [12], the Vd is 1.83 L/kg. The area under the curve AUC(0-inf) in [13] was found to be 575 ng·h/mL; in [14], 264 ng·h/mL.

Turning to `NC(=O)c1cnc2[nH]ccc2c1N[C@@H]1C[C@H]2CC[C@@H]1C2` (racemic), the CLint scaled at 0.2 µM in data set [1] was 859 mL/min/kg. The IC50 in [2] was 24 nM; in [3], 15 nM; in data set [4], 3.2 nM.

For the molecule `C[C@@H]1CCCC[C@@H]1Nc1c(C(N)=O)cnc2[nH]ccc12`, in data set [15], the CLint scaled is above 1000 mL/min/kg. Also, the 50% inhibitory concentration (IC50) in data set [16] was 86 nM.

Turning to `COC12CC3CC(C1)C(Nc1c(C(N)=O)cnc4[nH]ccc14)C(C3)C2` (configuration not stated), the CLint scaled at 0.2 µM in [1] is above 1000 mL/min/kg. The IC50 in [2] worked out at 7.8 nM; in [3], 5 nM; in [4], 0.63 nM.

For `NC(=O)c1cnc2[nH]ccc2c1NC12CC3CC(CC(C3)C1)C2`, the IC50 in data set [2] stood at 110 nM; in data set [3], 120 nM; in data set [4] it was 10 nM.
